Screens deposited in PubChem BioAssay by Sanford-Burnham Center for Chemical Genomics.
SENP8 block-1: inhibitors of human SENP8 protease; Q96LD8; purified SENP8, Z-RLRGG-aminoluciferin cleavage, luminescence; inhibition, % at 10 µM; actives 1.2% (n = 330,000); AID 2540; in the data active = inhibition above about 50%
Target sequence (Q96LD8 whole entry, looked up): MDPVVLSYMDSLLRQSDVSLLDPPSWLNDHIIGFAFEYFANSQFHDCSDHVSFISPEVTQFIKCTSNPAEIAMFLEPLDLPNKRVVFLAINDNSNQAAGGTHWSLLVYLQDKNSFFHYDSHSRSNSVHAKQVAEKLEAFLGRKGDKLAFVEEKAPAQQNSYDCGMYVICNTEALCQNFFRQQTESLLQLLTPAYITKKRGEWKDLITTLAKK
SENP6 block: inhibitors of human SENP6 protease; inhibition, % at 10 µM; actives 1.8% (n = 330,000); Q9GZR1; AID 2599; Recombinant SENP6 catalytic domain, aminoluciferin luminescence;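 active = inhibition above about 50% at the single tested dose, limit read from the data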
SENP8 block-2: blocks human SENP8 cleavage of Nedd8 substrate | AID 602440 | actives 0.64% (n = 360,000) | inhibition, % at 20 µM | Q96LD8 | recombinant SENP8, Nedd8 substrate fluorescence; in the data active = inhibition mostly above about 40%, no sharp cut-off; inactive = mostly below about 27%
SENP7 block: blocks the human protease SENP7; recombinant SENP7, Z-RLRGG-aminoluciferin luminescence, 40 min; inhibition, % at 5 µM; actives 1.5% (n = 330,000); Q9BQF6;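 active = inhibition above about 50% at the single test dose, limit read from the data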
SENP1 inh: inhibitors of human SENP1 SUMO protease catalytic domain | inhibition, % at 10 µM | recombinant SENP1 catalytic domain, CyPet-SUMO1-YPet FRET cleavage | Q9P0U3 | actives 0.21% (n = 360,000) | AID 624204;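 active = inhibition at least 30% at 10 µM, raw YFP signal under a set limit, fluorescence ratio 0.5 to 1.5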
Target sequence (Q9P0U3 419-644 limits assumed): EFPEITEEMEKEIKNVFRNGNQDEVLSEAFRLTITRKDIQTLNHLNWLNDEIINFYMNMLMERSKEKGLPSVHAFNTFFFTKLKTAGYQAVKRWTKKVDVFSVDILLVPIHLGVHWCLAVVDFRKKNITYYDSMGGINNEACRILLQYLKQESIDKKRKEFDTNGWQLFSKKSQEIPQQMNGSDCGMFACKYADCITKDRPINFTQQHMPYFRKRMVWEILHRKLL
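Material – human SENP1 catalytic domain · Input – SENP1 enzyme, 20 pM final · Compound dosing – single concentration of 10 µM compound, 0.5% DMSO final · Timing – enzyme reaction for 50 min at room temperature, dark · Measured by – FRET fluorescence in CFP and YFP emission channels · Control set – no-enzyme wells low, DMSO-plus-enzyme wells high control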
SENP8 conf: human SENP8 inhibition, confirmed | shares compounds with SENP7 block | Recombinant SENP8, Z-RLRGG-aminoluciferin luminescence, 60 min | inhibition, % at 12.5 µM | actives 40% (n = 6,200) | AID 488912;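 active = mean inhibition across replicates above about 50%, limit read from the data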
SENP6 conf: confirmation of human SENP6 protease inhibitors. inhibition, % at 12.5 µM. actives 58% (n = 6,200). AID 488915. shares compounds with SENP7 block. recombinant SENP6, Z-RLRGG-aminoluciferin luminescence
SENP7 confirm: confirmation of human SENP7 protease inhibitors; shares compounds with SENP7 block; recombinant SENP7, Z-RLRGG-aminoluciferin luminescence, 40 min; inhibition, % at 12.5 µM; actives 69% (n = 6,200)
Casp3 SENP sel: selectivity test for SENP inhibitors: human caspase-3 inhibition. shares compounds with SENP7 block. purified caspase-3, Z-DEVD-aminoluciferin luminescence, 60 min. inhibition, % at 12.5 µM. actives 60% (n = 6,200). AID 488918;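 active = mean inhibition above about 50%, limit read from the data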
Target sequence (P42574 28-227 limits assumed): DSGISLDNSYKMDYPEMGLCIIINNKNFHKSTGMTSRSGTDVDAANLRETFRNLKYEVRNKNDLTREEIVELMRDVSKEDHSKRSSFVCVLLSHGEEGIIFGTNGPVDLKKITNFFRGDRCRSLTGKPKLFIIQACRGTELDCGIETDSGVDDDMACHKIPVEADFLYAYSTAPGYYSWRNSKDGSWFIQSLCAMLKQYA
Luc interf: interferes with luciferase luminescence in SENP counter-screen. actives 39% (n = 6,200). inhibition, % at 12.5 µM. shares compounds with SENP7 block. Pre-incubated SENP8/Z-RLRGG-aminoluciferin, luciferase luminescence interference. AID 488919;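 active = mean inhibition above about 50% when retested at one dose, limit read from the data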
Large screens that a line does not name were inactive (follow-up assays come after a bar, where shown). Most compounds without a hit are left out; they make up all but 2.5% or so of the library.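 The calls were made as follows, unless noted: active = mean inhibition above about 50% in the one-dose retest (limit read from the data); inactive = the rest.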

O=S(=O)(NCC1CCCO1)c1ccc(S(=O)(=O)N(Cc2ccc(F)cc2)Cc2ccco2)cc1 (centres undefined)	none
N#Cc1sc2nc(C3CC3)cc(-c3ccccc3)c2c1N	none
C=C(C)CNC(=O)c1ccc2nc(Cc3ccc(OC)cc3)oc2c1	SENP7 block 51 | SENP8 conf inactive | SENP6 conf inactive | SENP7 confirm 75 | Casp3 SENP sel 66 | Luc interf inactive
CC1(C)OC(=O)C2=C(C[C@@H](C3CC3)O[C@@H]2C2CC2)O1	none (no result: SENP8 block-1, SENP6 block, SENP7 block)
Cc1[nH]c(C)c(S(=O)(=O)NCc2ccc(Cl)cc2)c1C(=O)N1CCCC1	none
COc1cc(N/N=C/c2ccc(N(C)C)cc2)ncn1	SENP8 block-1 93.2, SENP6 block 96.0, SENP7 block 96.7 | SENP8 conf 70.2 | SENP6 conf 81.2 | SENP7 confirm 93.8 | Casp3 SENP sel 78.3 | Luc interf inactive
O=C(Nc1ccc(O)cc1C(=O)O)c1cccs1	SENP6 block 50 | SENP8 conf 52 | SENP6 conf inactive | SENP7 confirm 82 | Casp3 SENP sel 79 | Luc interf 61
N/C(=N\OC(=O)c1ccc(Cl)cc1Cl)c1ccncc1	SENP8 block-1 59, SENP6 block 77, SENP7 block 62 | SENP8 conf 62 | SENP6 conf 64 | SENP7 confirm 84 | Casp3 SENP sel 73 | Luc interf 64
Cc1cc2nc(-c3cccnc3SCC(=O)NC(C)C)[nH]c2cc1C	SENP8 block-1 81.8, SENP6 block 90.3, SENP7 block 87.4 | SENP8 conf 86.2 | SENP6 conf 85.2 | SENP7 confirm 98.1 | Casp3 SENP sel 88.2 | Luc interf inactive
COc1ccc(/C=C/C(=O)NCC(=O)N=Nc2c(O)[nH]c3ccc([N+](=O)[O-])cc23)cc1	none
Cc1ccc(C(=O)Nc2nc3ccc(S(C)(=O)=O)cc3s2)s1	SENP8 block-1 51, SENP6 block 68 | SENP8 conf inactive | SENP6 conf 53 | SENP7 confirm inactive | Casp3 SENP sel 62 | Luc interf inactive
CN1C[C@@H]2[C@@H]3C(=O)N(C)C(=O)[C@@H]3[C@](C)(C1=O)N2C(=O)c1ccc(C(C)(C)C)cc1	none (no result: SENP8 block-1, SENP6 block, SENP7 block)
COc1ccc(CN2C(=O)c3ccccc3C2=O)cc1	none
CC1(C)CC(NC(=O)Cc2ccccc2)CC(C)(C)N1	none
OCCCNc1ncnc2sc3c(c12)CCN(Cc1ccccc1)C3	SENP6 block 54.0 | SENP8 conf inactive | SENP6 conf inactive | SENP7 confirm inactive | Casp3 SENP sel inactive | Luc interf inactive
COc1n[nH]c(C(=O)Nc2cc(Cl)ccc2Cl)c1[N+](=O)[O-]	SENP6 block 55 | SENP8 conf inactive | SENP6 conf inactive | SENP7 confirm inactive | Casp3 SENP sel inactive | Luc interf inactive
Cc1cccnc1NC(=S)NC(=O)c1oc2ccccc2c1C	SENP6 block 78.9 | SENP8 conf inactive | SENP6 conf inactive | SENP7 confirm inactive | Casp3 SENP sel inactive | Luc interf inactive
CN1c2ccsc2C(O)=C(C(=S)Nc2ccc(F)c(Cl)c2)S1(=O)=O	SENP6 block 61 | SENP8 conf inactive | SENP6 conf inactive | SENP7 confirm inactive | Casp3 SENP sel inactive | Luc interf inactive
CCOc1ccc(C(=O)Nc2cccc(C(=O)O)c2C)cc1Cl	SENP8 block-1 93, SENP6 block 100, SENP7 block 98 | SENP8 conf 97 | SENP6 conf 98 | SENP7 confirm 102 | Casp3 SENP sel 80 | Luc interf 97
Nc1ccc(-c2nc3ccccc3s2)cn1	SENP8 block-1 66, SENP6 block 79, SENP7 block 69 | SENP8 conf 75 | SENP6 conf 73 | SENP7 confirm 91 | Casp3 SENP sel 78 | Luc interf inactive
CSc1nc2ccc(NC(=O)c3ccc(F)c(F)c3)cc2s1	SENP6 block 56, SENP7 block 74 | SENP8 conf inactive | SENP6 conf inactive | SENP7 confirm inactive | Casp3 SENP sel inactive | Luc interf inactive
O=C(NCc1cccs1)C1CCCN1C(=O)Nc1cccc(F)c1 (centres undefined)	none
COc1cc(C(=O)N2CCCC(C)(C(=O)NS(=O)(=O)C3CC3)C2)cc(OC)c1OC (centres undefined)	none (no result: SENP8 block-1, SENP6 block, SENP7 block)
O=C(Nc1ncccc1Cl)c1cc2ccccc2o1	SENP6 block 62.5, SENP7 block 64.1 | SENP8 conf 68.3 | SENP6 conf 73.3 | SENP7 confirm 92.0 | Casp3 SENP sel 82.9 | Luc interf inactive
O=C(Nc1nc2ccccc2[nH]1)c1ccccc1F	SENP8 block-1 97.2, SENP6 block 96.3, SENP7 block 98.9 | SENP8 conf inactive | SENP6 conf 98.8 | SENP7 confirm 102.4 | Casp3 SENP sel 97.8 | Luc interf 97.2
Cc1cc(NC2CCCC2)n2ncc(-c3ccccc3)c2n1	SENP8 block-1 71, SENP6 block 77, SENP7 block 83 | SENP8 conf 80 | SENP6 conf 84 | SENP7 confirm 93 | Casp3 SENP sel 62 | Luc interf inactive
O=c1cc(-c2ccccc2)[nH]n1-c1ccccc1	none (no result: SENP8 block-1, SENP6 block, SENP7 block)
O=C(CSc1ncnc2c1cnn2-c1cccc(Cl)c1)NCC1CCCO1 (centres undefined)	SENP8 block-1 87.4, SENP6 block 88.9 | SENP8 conf inactive | SENP6 conf inactive | SENP7 confirm inactive | Casp3 SENP sel inactive | Luc interf inactive
Cc1cc(NC(=O)c2ccoc2C)ccc1Br	SENP8 block-1 97, SENP6 block 100, SENP7 block 97 | SENP8 conf 98 | SENP6 conf 99 | SENP7 confirm 102 | Casp3 SENP sel 95 | Luc interf 96
Cc1noc(C)c1CSc1nc2ccccc2[nH]1	none
O=C1c2ccccc2NC(c2ccc(Br)s2)N1O (centres undefined)	none (no result: SENP8 block-2, SENP1 inh)
O=C(NC(NC(=S)Nc1cccc(Cl)c1)C(Cl)(Cl)Cl)OCc1ccccc1 (centres undefined)	none
CC(=O)NN1C(=O)/C(=C\c2ccc(O)cc2)SC1=S	SENP8 block-1 60, SENP6 block 69, SENP7 block 54, SENP1 inh 55 | SENP8 conf 63 | SENP6 conf 61 | SENP7 confirm 85 | Casp3 SENP sel 82 | Luc interf 74
COc1cccc(-c2nc(-c3ccccn3)no2)c1OC	none
